CHO-K1 Ca antag – counter-screen for M1 antagonists: effect in parental CHO-K1 cells | inhibition, % at 3 µM | actives 0.6% (n = 360,000) | AID 602250 | ATP-induced calcium, Fluo-8 fluorescence;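 active = inhibition above a per-plate cutoff, the plate's mean sample inhibition plus 3 SD, cut at about 24% in these data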
CHO parental Ca – counter-screen for OX1R antagonists: effect in parental CHO cells; actives 0.63% (n = 330,000); inhibition, % at 5.6 µM; parental CHO-K1, ATP-induced calcium, Fluo-8 fluorescence; AID 463079;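 active = inhibition above that plate's mean sample inhibition plus 3 SD, cut at about 26% in these data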
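Assay system: untransfected parental CHO cell line. Also added: ATP agonist challenge. Dosing: one dose, 5.6 µM nominal. Measured by: Fluo-8 fluorescence. Read-out: % inhibition. Benchmarks: ATP wells versus no-ATP DMSO wells. Repeats: no replicates.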
M1 ag parental – M1 agonist counterscreen hit in parental CHO-K1 cells; Fluo-8 calcium fluorescence; scaled to maximal ATP response, vehicle zero; activation, % at 3 µM; actives 0.48% (n = 360,000); in the data active = activation above about 15%;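 also: untransfected CHO-K1 host cells lacking M1 receptor as counterscreen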
OX1R antag-1 – antagonists of human orexin 1 receptor (OX1R); inhibition, % at 6.6 µM; O43613; OX1R-expressing cells, FRET antagonist read-out; actives 1.8% (n = 330,000); in the data active = inhibition mostly above about 38%, no sharp cut-off; inactive = mostly below about 40%
Target sequence (O43613 whole entry, looked up): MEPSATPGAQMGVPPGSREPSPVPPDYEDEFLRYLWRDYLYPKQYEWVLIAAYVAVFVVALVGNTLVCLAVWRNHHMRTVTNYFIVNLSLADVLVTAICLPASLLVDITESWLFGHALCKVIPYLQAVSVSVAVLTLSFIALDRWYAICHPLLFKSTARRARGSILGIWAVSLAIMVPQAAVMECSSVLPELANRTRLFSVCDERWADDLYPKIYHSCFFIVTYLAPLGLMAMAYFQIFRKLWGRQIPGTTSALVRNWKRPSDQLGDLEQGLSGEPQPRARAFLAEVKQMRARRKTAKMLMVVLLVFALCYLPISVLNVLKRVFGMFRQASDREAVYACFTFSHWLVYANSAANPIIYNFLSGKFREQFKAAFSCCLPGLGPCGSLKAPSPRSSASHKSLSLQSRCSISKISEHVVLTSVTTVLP
M1 PAM parental – M1 PAM counterscreen hit in parental CHO-K1 cells | activation, % at 3 µM | AID 602247 | actives 0.02% (n = 360,000) | ATP EC20, Fluo-8 calcium fluorescence; 0% at ATP EC20, 100% at ATP max;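 active = activation above the run cutoff, the mean activation of all test compounds plus 3 SD, cut at about 40% in these data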;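 also: peak over basal fluorescence ratio in a 140 s read after ATP addition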
OX1R antag-2 – blocks the human orexin 1 receptor; actives 0.43% (n = 330,000); inhibition, % at 5 µM; CHO/OX1R cells, Fluo-8 calcium fluorescence, orexin A; AID 434989;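 active = inhibition above its plate's threshold, mean inhibition of all tested compounds on the plate plus 3 SD, cut at about 37% in these data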
OX1R HTRF confirm – confirmation of human orexin 1 receptor antagonists, HTRF format. inhibition, % at 6.6 µM. shares compounds with OX1R antag-1. actives 49% (n = 1,800). OX1R-expressing cells, HTRF antagonist assay; in the data active = inhibition above about 55%;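 also: CHO cells expressing OX1R stimulated with orexin A at about EC80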
CHO-K1 HTRF – signal in parental CHO-K1 cells, OX1R antagonist counter-screen; shares compounds with OX1R antag-1; HTRF counterscreen; inhibition, % at 6.6 µM; actives 48% (n = 1,800); AID 493232; in the data active = inhibition above about 17%
Hits are given with their value; . = inactive; / = no result shown. Rows were chosen to be rich in hits. Some 2.9% of all compounds tested hit in one or more screens of this group.

SMILES	CHO-K1 Ca antag	CHO parental Ca	M1 ag parental	OX1R antag-1	M1 PAM parental	OX1R antag-2	OX1R HTRF confirm	CHO-K1 HTRF
O=C(N/N=C/c1ccccn1)c1ccc([N+](=O)[O-])cc1	.	.	.	82.8	.	.	.	42.3
CCOC(=O)c1ccccc1NC(=O)c1cccc([N+](=O)[O-])c1	.	.	.	.	.	.	/	/
Cc1ccccc1Nc1cc(C(=O)NCc2ccco2)c2ccccc2n1	.	.	.	83	.	.	.	.
CC(=O)c1ccc(S(=O)(=O)N2CCN(c3ccnc4cc(Cl)ccc34)CC2)cc1	.	/	.	/	.	/	/	/
COc1cc(/C=C(\C#N)C(=O)NCC2CCCO2)ccc1OCCC(C)C (stereo not drawn)	.	.	.	.	.	.	/	/
COc1ccc2cc3c(N)c(C(=O)N4CCCC4)sc3nc2c1	/	.	/	97.5	/	.	88.8	.
c1ccc(-c2nc3ccccc3[nH]2)nc1	.	.	.	.	.	.	/	/
Cc1occc1-c1nnc(SCC(=O)NCCc2ccccc2)o1	.	.	.	.	.	.	/	/
O=C(NCCCn1ccnc1)c1cc([N+](=O)[O-])cc([N+](=O)[O-])c1	.	.	.	105	.	.	58	87
OCC1OCOC2C(CO)OCOC12 (stereo not drawn)	.	/	.	/	.	/	/	/
COc1ccc(N=Nc2nc3cc(Br)c(Br)cc3n2C)c(OC)c1	.	.	.	84	.	.	88	19
CCC(Oc1ccccc1)C(=O)Nc1ncc([N+](=O)[O-])s1 (stereo not drawn)	.	.	.	79	.	.	.	.
O=c1oc2ccccc2cc1-c1cn2ccccc2n1	.	.	.	95	.	.	72	20
COc1ccc(NC(=O)c2cc(-c3cc(Cl)ccc3OC)n[nH]2)c(C)c1	.	/	.	/	.	/	/	/
Cc1ccc(S(=O)(=O)N2CCOCC2)cc1NC(=O)CNCC1CCCCC1	.	.	.	.	.	.	/	/
COc1ccc(-c2cc(C(=O)Nc3cc(C)nn3-c3ccccc3)no2)cc1OC	.	.	.	.	.	.	/	/
CCn1c(O)c(/C=C2\C=Nc3ccccc32)sc1=O	.	.	.	86	.	.	86	.
Cc1cccc(CN2CCN(C(=O)CN(C)C(C)C(=O)Nc3ccc(C(N)=O)cc3)CC2)c1 (stereo not drawn)	.	.	.	.	.	.	/	/
CCN1CCN(c2ccc([N+](=O)[O-])cc2S(=O)(=O)N2CCOCC2)CC1	.	.	.	145	.	.	.	44
Cc1ccc(C2CCN(C(=S)NC(C)C)C2)cc1 (stereo not drawn)	.	.	.	.	.	.	/	/
CCNc1c(C(=O)O)ccc2c1C(=O)c1ccccc1C2=O	.	.	.	97	.	.	.	18
COc1ccc(Cc2noc(CN(C)CC3(N4CCOCC4)CCCCC3)n2)cc1OC	.	.	.	.	.	.	/	/
COc1nc2ccccc2nc1CCC(=O)O	.	.	.	.	.	.	/	/
COc1c(C)cc(C(=O)C2CCCN(C(=O)c3cccc(-n4cccn4)c3)C2)cc1C (stereo not drawn)	.	.	.	89	.	.	81	.
O=C(NC1CC2CCCC(C1)N2Cc1ccc(F)cc1)c1ccc(F)cc1 (stereo not drawn)	.	.	.	.	.	.	/	/
SMILES	CHO-K1 Ca antag	CHO parental Ca	M1 ag parental	OX1R antag-1	M1 PAM parental	OX1R antag-2	OX1R HTRF confirm	CHO-K1 HTRF
COc1ccc(CNC(=O)COC(=O)CN2C(=O)NC3(CCCC3)C2=O)cc1	.	.	.	.	.	.	/	/
N#CC(C#N)=c1ccc2c(c1)NC1(CCCCC1)N=2	.	.	.	191.3	.	.	.	58.2
Cc1ccccc1OCC(=O)Nc1ccncc1	.	.	.	.	.	.	/	/
CN(Cc1ccc(OC(F)F)cc1)C(=O)c1cccc(S(=O)(=O)N2CCN(Cc3ccccc3)CC2)c1	.	/	.	/	.	/	/	/
CCN(CC)c1ccc(NC(=O)c2ccc3c(c2)c(C)c(C)n3C)cc1	.	.	.	78	.	.	.	.
O=C1c2cc(S(=O)(=O)N(CCO)CCO)ccc2-c2ccc(S(=O)(=O)N(CCO)CCO)cc21	.	.	16.4	111.2	.	.	70.9	71.9
COC(=O)c1sccc1NC(=O)COc1ccccc1Cl	.	.	.	78.8	.	.	56.3	.
CC(=O)c1sc(N/N=C\c2c(O)ccc3ccccc23)nc1C	.	.	.	85	.	.	58	.
CCN(CC)c1ccc2nc3ccccc3[n+](CC)c2c1	.	.	.	149	.	.	110	157
Cc1ccc(C)c(OCCC(=O)OCc2csc(CC(=O)Nc3ccccc3C)n2)c1	.	/	.	/	.	/	/	/
O=C(CSc1nc(O)c(C2CCCCC2)c(=O)[nH]1)Nc1ccccc1Cl	.	.	.	78.5	.	.	.	.
O=C(Nc1nc2nc(-c3ccccc3)cc(-c3ccccc3)n2n1)c1ccco1	.	.	.	79.6	.	.	.	.
CC1CCCN(C(=O)COC(=O)c2cc([N+](=O)[O-])ccc2N2CCOCC2)C1 (stereo not drawn)	.	.	.	.	.	.	/	/
O=C(CSc1ncc(-c2ccccc2)[nH]1)Nc1ccccc1	.	.	.	.	.	.	/	/
O=C(Cn1ccc(NC(=O)OCc2ccccc2)nc1=O)NCCc1c[nH]c2ccccc12	.	.	.	.	.	.	/	/
COC(=O)Cc1ccc(NC(=S)N2CCN(CCO)CC2)cc1	.	.	.	.	.	.	/	/
O=C(CCCN1C(=O)C2CCCCN2C1=O)N1CCN(c2ccc([N+](=O)[O-])cc2)CC1 (stereo not drawn)	.	.	.	79	.	.	.	25
N#C/C(=C\c1c(Oc2ccccc2F)nc2ccccn2c1=O)C(=O)NC1CCS(=O)(=O)C1 (stereo not drawn)	.	.	.	89	.	.	.	36
COCCCn1c(=N)c(C(=O)NCC2CCCO2)cc2c(=O)n3ccccc3nc21 (stereo not drawn)	.	.	.	93.3	.	.	.	65.3
C/C=C(\C)CN1CCC(n2nccc2NC(=O)CCCc2ccccc2)CC1	.	/	.	/	.	/	/	/
CCCCC[n+]1ccn(C2=C([O-])c3ccccc3C(=O)/C2=N\S(=O)(=O)c2ccccc2)c1	.	.	.	100	.	.	.	52
O=C(Nc1ccccc1C(=O)N1CCNCC1)c1ccco1	/	.	/	.	/	.	/	/
COc1ccc(/C=C2\SC(=S)N(CC(=O)NC3C=CS(=O)(=O)C3)C2=O)cc1 (stereo not drawn)	.	.	.	.	.	.	/	/
COc1ccccc1/C=N/N1C(=O)c2cccc3cccc(c23)C1=O	.	.	.	96.7	.	.	.	55.0
